Experimental data: ChEMBL document CHEMBL3286116, “Synthesis, biological evaluation and structure-activity correlation study of a series of imidazol-based compounds as Candida albicans inhibitors” (Eur J Med Chem, 2014)

Assays:
Type in all cases: functional
Candida albicans [1] = assay: Antifungal activity against Candida albicans ATCC 90028 after 48 hrs by CLSI broth microdilution method; settings: ATCC 90028, 48 h
Method in brief: (§1)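 Yeast CLSI broth microdilution (M27-A3). Compounds dissolved in DMSO at 100× the top test concentration, then diluted as serial two-fold dilutions in RPMI 1640 to final 0.125–64. Inoculum was 1.0–1.5 × 10^3 cells mL−1, incubated at 35 °C and read for growth at 48 h. MIC is the lowest concentration giving ≥50% growth inhibition versus growth control. Reported as the median of five replicates and as the geometric mean.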

Candida albicans [2] = assay: Antifungal activity against Candida albicans ATCC 20891 after 48 hrs by CLSI broth microdilution method; settings: ATCC 20891, 48 h; method in brief: as §1
Candida albicans [3] = assay: Antifungal activity against Candida albicans PMC 1011 after 48 hrs by CLSI broth microdilution method; settings: PMC 1011, 48 h; method in brief: as §1
Pichia kudriavzevii [4] = assay: Antifungal activity against Candida krusei DSM 6128 after 48 hrs by CLSI broth microdilution method; settings: DSM 6128, 48 h; method in brief: as §1
Pichia kudriavzevii [5] = assay: Antifungal activity against Candida krusei PMC 0613 after 48 hrs by CLSI broth microdilution method; settings: PMC 0613, 48 h; method in brief: as §1
Candida tropicalis [6] = assay: Antifungal activity against Candida tropicalis PMC 0910 after 48 hrs by CLSI broth microdilution method; settings: PMC 0910, 48 h; method in brief: as §1
Candida tropicalis [7] = assay: Antifungal activity against Candida tropicalis DSM 11953 after 48 hrs by CLSI broth microdilution method; settings: DSM 11953, 48 h; method in brief: as §1
Candida parapsilosis [8] = assay: Antifungal activity against Candida parapsilosis DSM 11224 after 48 hrs by CLSI broth microdilution method; settings: Lodderomyces parapsilosis, DSM 11224, 48 h; method in brief: as §1
Candida parapsilosis [9] = assay: Antifungal activity against Candida parapsilosis ATCC 22019 after 48 hrs by CLSI broth microdilution method; settings: Lodderomyces parapsilosis, ATCC 22019, 48 h; method in brief: as §1
Nakaseomyces glabratus [10] = assay: Antifungal activity against Candida glabrata PMC 0805 after 48 hrs by CLSI broth microdilution method; settings: PMC 0805, 48 h; method in brief: as §1
Nakaseomyces glabratus [11] = assay: Antifungal activity against Candida glabrata PMC 0807 after 48 hrs by CLSI broth microdilution method; settings: PMC 0807, 48 h; method in brief: as §1
Cryptococcus neoformans [12] = assay: Antifungal activity against Cryptococcus neoformans PMC 2123 after 72 hrs by CLSI broth microdilution method; settings: PMC 2123, 72 h
Method in brief: (§2)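 Cryptococcus neoformans tested by CLSI broth microdilution in RPMI 1640, with serial two-fold dilutions from DMSO stocks at 100× the top concentration, final 0.125–64. Inoculum was 1.0–1.5 × 10^3 cells mL−1 at 35 °C, with growth read at 72 h. MIC is the lowest concentration with ≥50% growth inhibition versus control. Median of five replicates, plus geometric mean.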

Cryptococcus neoformans [13] = assay: Antifungal activity against Cryptococcus neoformans PMC 2136 after 72 hrs by CLSI broth microdilution method; settings: PMC 2136, 72 h; method in brief: as §2
Cryptococcus neoformans [14] = assay: Antifungal activity against Cryptococcus neoformans PMC 2115 after 72 hrs by CLSI broth microdilution method; settings: PMC 2115, 72 h; method in brief: as §2
Cryptococcus neoformans [15] = assay: Antifungal activity against Cryptococcus neoformans PMC 2103 after 72 hrs by CLSI broth microdilution method; settings: PMC 2103, 72 h; method in brief: as §2
Cryptococcus neoformans [16] = assay: Antifungal activity against Cryptococcus neoformans PMC 2107 after 72 hrs by CLSI broth microdilution method; settings: PMC 2107, 72 h; method in brief: as §2
Cryptococcus neoformans [17] = assay: Antifungal activity against Cryptococcus neoformans PMC 2102 after 72 hrs by CLSI broth microdilution method; settings: PMC 2102, 72 h; method in brief: as §2
Cryptococcus neoformans [18] = assay: Antifungal activity against Cryptococcus neoformans DSM 11959 after 72 hrs by CLSI broth microdilution method; settings: DSM 11959, 72 h; method in brief: as §2
Cryptococcus neoformans [19] = assay: Antifungal activity against Cryptococcus neoformans PMC 2111 after 72 hrs by CLSI broth microdilution method; settings: PMC 2111, 72 h; method in brief: as §2
[20] = tested on: Trichophyton mentagrophytes; assay: Antifungal activity against Trichophyton mentagrophytes DSM 4870 after 72 hrs by CLSI broth microdilution method; settings: DSM 4870, 72 h
Method in brief: (§3)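 Dermatophytes tested by CLSI broth microdilution for filamentous fungi (M38-A2). Serial two-fold dilutions of DMSO-dissolved compound in RPMI 1640, final 0.125–64. Inoculum was 0.4–5 × 10^4 CFU mL−1, incubated at 35 °C and read at 72 h. MIC80 is the lowest concentration giving ≥80% growth inhibition versus growth control. Median of five replicates, plus geometric mean.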

[21] = tested on: Trichophyton mentagrophytes; assay: Antifungal activity against Trichophyton mentagrophytes PMC 6515 after 72 hrs by CLSI broth microdilution method; settings: PMC 6515, 72 h; method in brief: as §3
[22] = tested on: Trichophyton mentagrophytes; assay: Antifungal activity against Trichophyton mentagrophytes PMC 6531 after 72 hrs by CLSI broth microdilution method; settings: PMC 6531, 72 h; method in brief: as §3
[23] = tested on: Trichophyton mentagrophytes; assay: Antifungal activity against Trichophyton mentagrophytes PMC 6509 after 72 hrs by CLSI broth microdilution method; settings: PMC 6509, 72 h; method in brief: as §3
[24] = tested on: Trichophyton mentagrophytes; assay: Antifungal activity against Trichophyton mentagrophytes PMC 6503 after 72 hrs by CLSI broth microdilution method; settings: PMC 6503, 72 h; method in brief: as §3
[25] = tested on: Trichophyton mentagrophytes; assay: Antifungal activity against Trichophyton mentagrophytes PMC 6552 after 72 hrs by CLSI broth microdilution method; settings: PMC 6552, 72 h; method in brief: as §3
Nannizzia gypsea [26] = assay: Antifungal activity against Microsporum gypseum PMC 7303 after 72 hrs by CLSI broth microdilution method; settings: PMC 7303, 72 h; method in brief: as §3
Nannizzia gypsea [27] = assay: Antifungal activity against Microsporum gypseum PMC 7331 after 72 hrs by CLSI broth microdilution method; settings: PMC 7331, 72 h; method in brief: as §3
Nannizzia gypsea [28] = assay: Antifungal activity against Microsporum gypseum DSM 3824 after 72 hrs by CLSI broth microdilution method; settings: DSM 3824, 72 h; method in brief: as §3
Candida albicans [29] = assay: Antifungal activity against Candida albicans ATCC 24433 after 48 hrs by CLSI broth microdilution method; settings: ATCC 24433, 48 h; method in brief: as §1
Candida albicans [30] = assay: Antifungal activity against Candida albicans ATCC 3153 after 48 hrs by CLSI broth microdilution method; settings: ATCC 3153, 48 h; method in brief: as §1
Candida albicans [31] = assay: Antifungal activity against Candida albicans ATCC 10231 after 48 hrs by CLSI broth microdilution method; settings: ATCC 10231, 48 h; method in brief: as §1
Candida albicans [32] = assay: Antifungal activity against Candida albicans ATCC 76615 after 48 hrs by CLSI broth microdilution method; settings: ATCC 76615, 48 h; method in brief: as §1
Candida albicans [33] = assay: Antifungal activity against Candida albicans ATCC 10261 after 48 hrs by CLSI broth microdilution method; settings: ATCC 10261, 48 h; method in brief: as §1

O=C(OC(Cn1ccnc1)c1ccc(F)cc1)N1CCN(c2ccc([N+](=O)[O-])cc2)CC1 (stereo unspecified)
16 µg/mL: MIC50 (Pichia kudriavzevii [5]) | MIC50 (Candida parapsilosis [9]) | MIC50 (Cryptococcus neoformans [13]) | MIC50 (Cryptococcus neoformans [16]) | MIC50 (Cryptococcus neoformans [18]) | MIC50 (Cryptococcus neoformans [19]) | MIC50 (Candida albicans [30])
8 µg/mL: MIC50 (Candida albicans [1]) | MIC50 (Candida albicans [2]) | MIC50 (Candida albicans [3]) | MIC50 (Cryptococcus neoformans [15]) | MIC50 (Candida albicans [33])
128 µg/mL: MIC50 (Candida tropicalis [7]) | MIC50 (Cryptococcus neoformans [12]) | MIC50 (Candida albicans [32])
64 µg/mL: MIC50 (Pichia kudriavzevii [4]) | MIC50 (Nakaseomyces glabratus [10]) | MIC50 (Nakaseomyces glabratus [11]) | MIC50 (Cryptococcus neoformans [14]) | MIC80 [20] | MIC80 [21] | MIC80 [22] | MIC80 [23] | MIC80 (Nannizzia gypsea [28])
32 µg/mL: MIC50 (Candida tropicalis [6]) | MIC50 (Cryptococcus neoformans [17]) | MIC80 [24] | MIC80 [25] | MIC80 (Nannizzia gypsea [26]) | MIC80 (Nannizzia gypsea [27]) | MIC50 (Candida albicans [29]) | MIC50 (Candida albicans [31])
4 µg/mL: MIC50 (Candida parapsilosis [8])

O=C(OC(Cn1ccnc1)c1ccc(Cl)cc1)N1CCN(c2ccc([N+](=O)[O-])cc2)CC1 (stereo unspecified)
2 µg/mL: MIC50 (Candida albicans [1])
16 µg/mL: MIC50 (Candida albicans [3]) | MIC50 (Pichia kudriavzevii [5]) | MIC50 (Cryptococcus neoformans [17]) | MIC80 (Nannizzia gypsea [27]) | MIC50 (Candida albicans [30]) | MIC50 (Candida albicans [31])
8 µg/mL: MIC50 (Candida albicans [2]) | MIC50 (Candida parapsilosis [9]) | MIC50 (Cryptococcus neoformans [13]) | MIC50 (Cryptococcus neoformans [15]) | MIC50 (Cryptococcus neoformans [16]) | MIC50 (Cryptococcus neoformans [18]) | MIC50 (Cryptococcus neoformans [19]) | MIC50 (Candida albicans [33])
32 µg/mL: MIC50 (Cryptococcus neoformans [14]) | MIC80 [21] | MIC80 [22] | MIC80 [23] | MIC80 [25] | MIC80 (Nannizzia gypsea [26]) | MIC50 (Candida albicans [29])
128 µg/mL: MIC50 (Pichia kudriavzevii [4]) | MIC50 (Candida tropicalis [7]) | MIC50 (Candida albicans [32])
4 µg/mL: MIC50 (Candida parapsilosis [8])
64 µg/mL: MIC50 (Candida tropicalis [6]) | MIC50 (Nakaseomyces glabratus [10]) | MIC50 (Nakaseomyces glabratus [11]) | MIC50 (Cryptococcus neoformans [12]) | MIC80 [20] | MIC80 [24] | MIC80 (Nannizzia gypsea [28])
